# Measured values reported in ChEMBL document CHEMBL2346608, “New annelated thieno[2,3-e][1,2,3]triazolo[1,5-a]pyrimidines, with potent anticancer activity, designed through VLAK protocol” (2013).
# What was measured:
# Assay type in all cases: functional
# SK-OV-3 = assay: Antiproliferative activity against human SKOV3 cells after 48 hrs by sulforhodamine B assay; conditions: SK-OV-3, 48 h
# Procedure, shortened: (§1)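 Cells grown in RPMI 1640 with 5% FBS and 2 mM L-glutamine, plated at 5000–40,000 cells/well and preincubated 24 h at 37 °C, 5% CO2. Five drug concentrations (10-fold or ½-log dilutions from DMSO stocks) applied for 48 h. TCA-fixed (final 10% adherent, 16% suspension), SRB-stained, A515 read. Growth versus time-zero and control wells gave GI50, TGI, LC50.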
# NCI/ADR-RES = assay: Antiproliferative activity against human NCI/ADR-RES cells after 48 hrs by sulforhodamine B assay; procedure, shortened: as §1
# NCI-H522 = assay: Antiproliferative activity against human NCI-H522 cells after 48 hrs by sulforhodamine B assay; conditions: NCI-H522, 48 h; procedure, shortened: as §1
# NCI-H460 = assay: Antiproliferative activity against human NCI-H460 cells after 48 hrs by sulforhodamine B assay; conditions: NCI-H460, 48 h; procedure, shortened: as §1
# NCI-H322M = assay: Antiproliferative activity against human NCI-H322M cells after 48 hrs by sulforhodamine B assay; procedure, shortened: as §1
# NCI-H23 = assay: Antiproliferative activity against human NCI-H23 cells after 48 hrs by sulforhodamine B assay; conditions: NCI-H23, 48 h; procedure, shortened: as §1
# HOP-92 = assay: Antiproliferative activity against human HOP92 cells after 48 hrs by sulforhodamine B assay; conditions: HOP-92, 48 h; procedure, shortened: as §1
# UACC-62 = assay: Antiproliferative activity against human UACC62 cells after 48 hrs by sulforhodamine B assay; conditions: UACC-62, 48 h
# Procedure, shortened: (§2)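 Cells in RPMI 1640 with 5% FBS and 2 mM L-glutamine were seeded at 5000–40,000/well according to doubling time and preincubated 24 h at 37 °C in 5% CO2. Time-zero plates were TCA-fixed when drug was added. Five 10-fold or ½-log dilutions from DMSO stocks were added for 48 h. After SRB staining, A515 was read and GI50 derived from [(Ti−Tz)/(C−Tz)]×100 = 50.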
# UACC-257 = assay: Antiproliferative activity against human UACC257 cells after 48 hrs by sulforhodamine B assay; conditions: UACC-257, 48 h; procedure, shortened: as §2
# SK-MEL-5 = assay: Antiproliferative activity against human SK-MEL-5 cells after 48 hrs by sulforhodamine B assay; conditions: SK-MEL-5, 48 h; procedure, shortened: as §1
# Malme-3M = assay: Antiproliferative activity against human MALME-3M cells after 48 hrs by sulforhodamine B assay; procedure, shortened: as §1
# RPMI-8226 = assay: Antiproliferative activity against human RPMI8226 cells after 48 hrs by sulforhodamine B assay; conditions: RPMI-8226, 48 h; procedure, shortened: as §1
# K562 = assay: Antiproliferative activity against human K562 cells after 48 hrs by sulforhodamine B assay; conditions: K562, 48 h; procedure, shortened: as §1
# MOLT-4 = assay: Antiproliferative activity against human MOLT4 cells after 48 hrs by sulforhodamine B assay; conditions: MOLT-4, 48 h; procedure, shortened: as §1
# CCRF-CEM = assay: Antiproliferative activity against human CCRF-CEM cells after 48 hrs by sulforhodamine B assay; procedure, shortened: as §1
# SW-620 = assay: Antiproliferative activity against human SW620 cells after 48 hrs by sulforhodamine B assay; conditions: SW-620, 48 h; procedure, shortened: as §2
# HCT-116 = assay: Antiproliferative activity against human HCT116 cells after 48 hrs by sulforhodamine B assay; conditions: HCT-116, 48 h; procedure, shortened: as §1
# [1] = Antiproliferative activity against human HCC2998 cells after 48 hrs by sulforhodamine B assay; conditions: HCC 2998, 48 h; procedure, shortened: as §1
# COLO 205 = assay: Antiproliferative activity against human COLO205 cells after 48 hrs by sulforhodamine B assay; conditions: COLO 205, 48 h; procedure, shortened: as §1
# SNB-75 = assay: Antiproliferative activity against human SNB75 cells after 48 hrs by sulforhodamine B assay; conditions: SNB-75, 48 h; procedure, shortened: as §2
# SNB-19 = assay: Antiproliferative activity against human SNB19 cells after 48 hrs by sulforhodamine B assay; conditions: SNB-19, 48 h; procedure, shortened: as §1
# SF-295 = assay: Antiproliferative activity against human SF295 cells after 48 hrs by sulforhodamine B assay; conditions: SF-295, 48 h; procedure, shortened: as §1
# T47D = assay: Antiproliferative activity against human T47D cells after 48 hrs by sulforhodamine B assay; procedure, shortened: as §2
# MDA-MB-231 = assay: Antiproliferative activity against human MDA-MB-231 cells after 48 hrs by sulforhodamine B assay; conditions: MDA-MB-231, 48 h; procedure, shortened: as §1
# UO-31 = assay: Antiproliferative activity against human UO31 cells after 48 hrs by sulforhodamine B assay; conditions: UO-31, 48 h; procedure, shortened: as §2
# CAKI-1 = assay: Antiproliferative activity against human CAKI-1 cells after 48 hrs by sulforhodamine B assay; conditions: CAKI-1, 48 h; procedure, shortened: as §1
# RXF 393 = assay: Antiproliferative activity against human RXF393 cells after 48 hrs by sulforhodamine B assay; conditions: RXF 393, 48 h; procedure, shortened: as §1
# A498 = assay: Antiproliferative activity against human A498 cells after 48 hrs by sulforhodamine B assay; conditions: A498, 48 h; procedure, shortened: as §1
# PC-3 = assay: Antiproliferative activity against human PC3 cells after 48 hrs by sulforhodamine B assay; conditions: PC-3, 48 h; procedure, shortened: as §1
# [2] = read-out: pLC50 (the source's name) (converted)
compound,measurement,setting,value
CN1CCN(CCCn2c(=O)c3sc4ncccc4c3n3nnc(-c4ccccc4)c23)CC1,GI50,SK-OV-3,8.91 µM
same,LC50,SK-OV-3,28.2 µM
same,TGI,SK-OV-3; read-out: pTGI (converted),15.8 µM
same,GI50,NCI/ADR-RES,7.24 µM
same,LC50,NCI/ADR-RES,28.2 µM
same,TGI,NCI/ADR-RES; read-out: pTGI (converted),14.1 µM
same,GI50,NCI-H522,7.24 µM
same,LC50,NCI-H522,28.8 µM
same,TGI,NCI-H522; read-out: pTGI (converted),14.5 µM
same,GI50,NCI-H460,6.92 µM
same,LC50,NCI-H460,26.9 µM
same,TGI,NCI-H460; read-out: pTGI (converted),13.8 µM
same,GI50,NCI-H322M,6.17 µM
same,LC50,NCI-H322M,26.9 µM
same,TGI,NCI-H322M; read-out: pTGI (converted),12.9 µM
same,GI50,NCI-H23,8.13 µM
same,LC50,NCI-H23,28.8 µM
same,TGI,NCI-H23; read-out: pTGI (converted),15.5 µM
same,GI50,HOP-92,5.75 µM
same,CC50,HOP-92; [2],28.8 µM
same,TGI,HOP-92; read-out: pTGI (converted),12.9 µM
same,GI50,UACC-62,8.91 µM
same,LC50 (concentration killing 50% of cells),UACC-62,29.5 µM
same,TGI,UACC-62; read-out: pTGI (converted),16.2 µM
same,GI50,UACC-257,2.29 µM
same,LC50,UACC-257,20.4 µM
same,TGI,UACC-257; read-out: pTGI (converted),7.59 µM
same,GI50,SK-MEL-5,7.24 µM
same,LC50,SK-MEL-5,26.3 µM
same,TGI,SK-MEL-5; read-out: pTGI (converted),13.8 µM
same,GI50,Malme-3M,9.33 µM
same,LC50,Malme-3M,33.9 µM
same,TGI,Malme-3M; read-out: pTGI (converted),17.8 µM
same,GI50,RPMI-8226,6.17 µM
same,CC50,RPMI-8226; [2],40.7 µM
same,TGI,RPMI-8226; read-out: pTGI (converted),15.8 µM
same,GI50,K562,0.871 µM
same,LC50 (concentration killing 50% of cells),K562,4.79 µM
same,TGI,K562; read-out: pTGI (converted),2.04 µM
same,GI50,MOLT-4,1.55 µM
same,LC50,MOLT-4,21.4 µM
same,TGI,MOLT-4; read-out: pTGI (converted),4.9 µM
same,GI50,CCRF-CEM,1.55 µM
same,LC50,CCRF-CEM,24.5 µM
same,TGI,CCRF-CEM; read-out: pTGI (converted),5.25 µM
same,GI50,SW-620,5.37 µM
same,LC50,SW-620,24.5 µM
same,TGI,SW-620; read-out: pTGI (converted),11.5 µM
same,GI50,HCT-116,5.25 µM
same,LC50,HCT-116,26.3 µM
same,TGI,HCT-116; read-out: pTGI (converted),11.7 µM
same,GI50,[1],6.76 µM
same,LC50,[1],26.3 µM
same,TGI,[1]; read-out: pTGI (converted),13.5 µM
same,GI50,COLO 205,7.41 µM
same,LC50,COLO 205,28.8 µM
same,TGI,COLO 205; read-out: pTGI (converted),14.5 µM
same,GI50,SNB-75,6.76 µM
same,LC50 (concentration killing 50% of starting cells),SNB-75,25.7 µM
same,TGI,SNB-75; read-out: pTGI (converted),13.2 µM
same,GI50,SNB-19,8.32 µM
same,LC50,SNB-19,29.5 µM
same,TGI,SNB-19; read-out: pTGI (converted),15.8 µM
same,GI50,SF-295,5.62 µM
same,LC50,SF-295,26.9 µM
same,TGI,SF-295; read-out: pTGI (converted),12.3 µM
same,GI50,T47D,7.94 µM
same,LC50,T47D,31.6 µM
same,TGI,T47D; read-out: pTGI (converted),15.8 µM
same,GI50,MDA-MB-231,6.92 µM
same,LC50,MDA-MB-231,26.9 µM
same,TGI,MDA-MB-231; read-out: pTGI (converted),13.5 µM
same,GI50,UO-31,5.13 µM
same,LC50,UO-31,28.2 µM
same,TGI,UO-31; read-out: pTGI (converted),12 µM
same,GI50,CAKI-1,6.17 µM
same,CC50,CAKI-1; [2],27.5 µM
same,TGI,CAKI-1; read-out: pTGI (converted),12.9 µM
same,GI50,RXF 393,6.31 µM
same,LC50,RXF 393,28.2 µM
same,TGI,RXF 393; read-out: pTGI (converted),13.5 µM
same,GI50,A498,0.158 µM
same,LC50,A498,21.9 µM
same,TGI,A498; read-out: pTGI (converted),9.33 µM
same,GI50,PC-3,6.31 µM
same,LC50,PC-3,28.8 µM
same,TGI,PC-3; read-out: pTGI (converted),13.5 µM
